Results from ChEMBL document CHEMBL3112515, “Discovery of novel 6,7-disubstituted-4-phenoxyquinoline derivatives bearing 5-(aminomethylene)pyrimidine-2,4,6-trione moiety as c-Met kinase inhibitors” (Bioorg Med Chem, 2014).

Columns and labels:
[1] = Cytotoxicity against human MKN45 cells after 72 hrs by MTT assay; details: MKN-45, 72 h
HT-29 = assay: Cytotoxicity against human HT-29 cells after 72 hrs by MTT assay; details: HT-29, 72 h
[2] = biological target: Hepatocyte growth factor receptor (Homo sapiens, UniProt P08581); assay: Inhibition of c-Met (unknown origin) using poly (Glu, Tyr) 4:1 after 30 mins by HTRF assay
[3] = Cytotoxicity against human U87MG cells after 72 hrs by MTT assay; assay type: functional, cell-based, U-87MG ATCC; details: U-87 MG
Method in brief: (§1)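 Cells were grown in MEM with 10% FBS and seeded at about 4×10^3 cells per well, then held 24 h at 37 °C in 5% CO2. Compounds were added and the cells cultured 72 h. MTT was added to 5 µg/mL final for 4 h at 37 °C, and the formazan was dissolved in DMSO. IC50 is the mean of three determinations.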

[4] = Cytotoxicity against human H460 cells after 72 hrs by MTT assay; details: NCI-H460, 72 h
A549 = assay: Cytotoxicity against human A549 cells after 72 hrs by MTT assay; assay type: functional, cell-based; details: A549, 72 h; method in brief: as §1

Structure (SMILES)	IC50 [1] [nM]	IC50 (HT-29) [nM]	IC50 [2] [nM]	IC50 [3] [nM]	IC50 [4] [nM]	IC50 (A549) [nM]
COc1cc2c(Oc3ccc(N/C=C4\C(=O)NC(=O)N(c5ccc(C)cc5)C4=O)cc3F)ccnc2cc1OCCCN1CCN(C)CC1	160	490	2.68	3200	70	430
COc1cc2c(Oc3ccc(N/C=C4\C(=O)NC(=O)N(c5ccccc5C(F)(F)F)C4=O)cc3F)ccnc2cc1OCCCN1CCC(C)CC1	310	600	18.3	–	380	–
COc1cc2c(Oc3ccc(N/C=C4\C(=O)NC(=O)N(c5ccc(C)cc5)C4=O)cc3F)ccnc2cc1OCCCN1CCCCC1	190	120	2.58	1500	100	380
COc1cc2c(Oc3ccc(N/C=C4\C(=O)NC(=O)N(c5ccc(C)cc5)C4=O)cc3F)ccnc2cc1OCCCN1CCC(C)CC1	56	140	1.64	920	59	990
COc1cc2c(Oc3ccc(N/C=C4\C(=O)NC(=O)N(c5c(C)cccc5C)C4=O)cc3F)ccnc2cc1OCCCN1CCCCC1	490	200	3.72	1200	160	310
COc1cc2c(Oc3ccc(N/C=C4\C(=O)NC(=O)N(c5ccc(F)cc5)C4=O)cc3F)ccnc2cc1OCCCN1CCCCC1	480	140	3.64	–	160	–
COc1cc2c(Oc3ccc(N/C=C4\C(=O)NC(=O)N(c5ccccc5C(F)(F)F)C4=O)cc3F)ccnc2cc1OCCCN1CCCC1	1400	370	7.51	–	360	–
COc1cc2c(Oc3ccc(N/C=C4\C(=O)NC(=O)N(c5c(C)cccc5C)C4=O)cc3F)ccnc2cc1OCCCN1CCN(C)CC1	450	260	3.26	–	170	–
COc1cc2c(Oc3ccc(N/C=C4\C(=O)NC(=O)N(c5ccc(F)cc5F)C4=O)cc3F)ccnc2cc1OCCCN1CCN(C)CC1	510	1500	8.35	1600	1170	380
COc1cc2c(Oc3ccc(N/C=C4\C(=O)NC(=O)N(c5ccccc5C(F)(F)F)C4=O)cc3F)ccnc2cc1OCCCN1CCOCC1	18400	3700	21.2	–	2300	–
COc1cc2c(Oc3ccc(N/C=C4\C(=O)NC(=O)N(c5c(C)cccc5C)C4=O)cc3F)ccnc2cc1OCCCN1CCCC1	900	120	2.35	1240	160	230
COc1cc2c(Oc3ccc(N/C=C4\C(=O)NC(=O)N(c5ccc(C)cc5)C4=O)cc3F)ccnc2cc1OCCCN1CCOCC1	210	180	2.16	8500	61	110
COc1cc(N2C(=O)NC(=O)/C(=C\Nc3ccc(Oc4ccnc5cc(OCCCN6CCN(C)CC6)c(OC)cc45)c(F)c3)C2=O)c(OC)cc1Cl	480	7700	24.7	–	1800	–
COc1cc2c(Oc3ccc(N/C=C4\C(=O)NC(=O)N(c5c(C)cccc5C)C4=O)cc3F)ccnc2cc1OCCCN1CCOCC1	5500	140	3.03	7100	85	2200
COc1cc2c(Oc3ccc(N/C=C4\C(=O)NC(=O)N(c5ccccc5C(F)(F)F)C4=O)cc3F)ccnc2cc1OCCCN1CCN(C)CC1	3500	7300	8.14	–	4200	–
COc1cc2c(Oc3ccc(N/C=C4\C(=O)NC(=O)N(c5ccccc5)C4=O)cc3F)ccnc2cc1OCCCN1CCCC1	210	200	3.36	–	290	–

Structure (SMILES)	IC50 [1] [nM]	IC50 (HT-29) [nM]	IC50 [2] [nM]	IC50 [3] [nM]	IC50 [4] [nM]	IC50 (A549) [nM]
COc1cc2c(Oc3ccc(N/C=C4\C(=O)NC(=O)N(c5ccc(F)cc5F)C4=O)cc3F)ccnc2cc1OCCCN1CCC(C)CC1	460	5100	16	–	260	–
COc1cc2c(Oc3ccc(N/C=C4\C(=O)NC(=O)N(c5ccc(F)cc5)C4=O)cc3F)ccnc2cc1OCCCN1CCC(C)CC1	120	220	3.09	3200	110	350
COc1cc2c(Oc3ccc(N/C=C4\C(=O)NC(=O)N(c5ccccc5)C4=O)cc3F)ccnc2cc1OCCCN1CCOCC1	310	350	4.57	4800	260	930
COc1cc2c(Oc3ccc(N/C=C4\C(=O)NC(=O)N(c5ccc(F)cc5F)C4=O)cc3F)ccnc2cc1OCCCN1CCCCC1	3900	420	9.27	–	1100	–
COc1cc(N2C(=O)NC(=O)/C(=C\Nc3ccc(Oc4ccnc5cc(OCCCN6CCOCC6)c(OC)cc45)c(F)c3)C2=O)c(OC)cc1Cl	2400	1300	32.8	–	540	–
COc1cc2c(Oc3ccc(N/C=C4\C(=O)NC(=O)N(c5ccc(F)cc5)C4=O)cc3F)ccnc2cc1OCCCN1CCCC1	1200	490	2.68	–	620	–
COc1cc(N2C(=O)NC(=O)/C(=C\Nc3ccc(Oc4ccnc5cc(OCCCN6CCCCC6)c(OC)cc45)c(F)c3)C2=O)c(OC)cc1Cl	1970	2600	27.9	–	1200	–
COc1cc2c(Oc3ccc(N/C=C4\C(=O)NC(=O)N(c5ccccc5C(F)(F)F)C4=O)cc3F)ccnc2cc1OCCCN1CCCCC1	100	1300	18.5	–	930	–
COc1cc2c(Oc3ccc(N/C=C4\C(=O)NC(=O)N(c5ccccc5)C4=O)cc3F)ccnc2cc1OCCCN1CCN(C)CC1	520	190	3.29	–	290	–
COc1cc2c(Oc3ccc(N/C=C4\C(=O)NC(=O)N(c5ccc(F)cc5)C4=O)cc3F)ccnc2cc1OCCCN1CCN(C)CC1	120	310	3.15	–	120	510
COc1cc2c(Oc3ccc(N/C=C4\C(=O)NC(=O)N(c5ccc(F)cc5F)C4=O)cc3F)ccnc2cc1OCCCN1CCOCC1	780	560	12.4	–	850	–
COc1cc2c(Oc3ccc(N/C=C4\C(=O)NC(=O)N(c5ccc(F)cc5)C4=O)cc3F)ccnc2cc1OCCCN1CCOCC1	740	240	3.58	–	120	–
COc1cc2c(Oc3ccc(N/C=C4\C(=O)NC(=O)N(c5ccc(F)cc5F)C4=O)cc3F)ccnc2cc1OCCCN1CCCC1	2800	710	12.4	–	240	–
COc1cc2c(Oc3ccc(N/C=C4\C(=O)NC(=O)N(c5ccc(F)c(Cl)c5)C4=O)cc3F)ccnc2cc1OCCCN1CCC(C)CC1	65	150	4.82	–	87	–
COc1cc2c(Oc3ccc(N/C=C4\C(=O)NC(=O)N(c5c(C)cccc5C)C4=O)cc3F)ccnc2cc1OCCCN1CCC(C)CC1	130	120	2.83	–	150	–
